Screening results (PubChem BioAssay)
EBV gp42 inh: Epstein-Barr virus gp42 inhibitors, primary screen, biochemical, uHTS, fluorescence polarization; Glycoprotein 42 (Epstein-Barr virus (strain AG876)), Q1HVG2; Fluorescence polarization binding assay, mP read-out; inhibition, % (tested at 21.74 µM); actives 0.42% (n = 220,000); AID 1085, 2008; in the data active means inhibition above about 50%
Target sequence (Q1HVG2 whole entry, looked up): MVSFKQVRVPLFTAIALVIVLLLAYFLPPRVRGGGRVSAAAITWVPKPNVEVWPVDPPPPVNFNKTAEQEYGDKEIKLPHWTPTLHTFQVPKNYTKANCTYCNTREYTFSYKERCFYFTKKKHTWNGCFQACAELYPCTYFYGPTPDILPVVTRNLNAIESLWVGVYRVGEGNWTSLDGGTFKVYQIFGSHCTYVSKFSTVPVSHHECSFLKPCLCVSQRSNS
ZTA DNA inh: blocks Epstein-Barr virus ZTA, an EBNA-1 counter-screen. ZTA-DNA binding, fluorescence polarization. inhibition, % at 11 µM. actives 0.15% (n = 320,000). AID 2234; in the data active means inhibition above about 33%
Target sequence (P03206 whole entry, looked up): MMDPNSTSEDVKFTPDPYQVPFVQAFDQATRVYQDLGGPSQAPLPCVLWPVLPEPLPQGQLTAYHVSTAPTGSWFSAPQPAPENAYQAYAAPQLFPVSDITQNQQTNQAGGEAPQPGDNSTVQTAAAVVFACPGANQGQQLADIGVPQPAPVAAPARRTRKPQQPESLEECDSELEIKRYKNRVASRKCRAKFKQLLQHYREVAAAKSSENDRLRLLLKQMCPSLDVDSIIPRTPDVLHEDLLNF
EBNA-1 inh: EBNA-1 DNA-binding inhibitors, primary screen, biochemical, fluorescence polarization. inhibition, % at 14.8 µM. actives 0.34% (n = 300,000); in the data active means inhibition above about 28%
NS3 helicase inh: inhibitors of HCV NS3 helicase, primary screen, biochemical, Cy5 molecular beacon fluorescence; Hepatitis C virus NS3 helicase; NS3 helicase DNA unwinding; inhibition, % at 10.9 µM; actives 0.56% (n = 290,000);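 active means inhibition above the mean of all tested compounds plus 3 SD, set per campaign, cut at about 35% in these data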
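Material: hepatitis C virus NS3 helicase domain fragment enzyme; measured by: Cy5 fluorescence, 0 and 60 min reads; control set: DMSO and thioflavine S; incubation: 60 min unwinding reaction at 25 °C after ATP addition; read-out basis: % inhibition from 60/0 min fluorescence ratio, DMSO 0%, thioflavine S 100%; repeats: singlicate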
HCV core dimer: inhibitors of HCV core protein dimerization, primary screen, biochemical, TR-FRET, high-throughput. AID 1899, 2009. TR-FRET GST/Flag-core106 dimerization, 1536-well. inhibition, % at 5 µM. actives 0.33% (n = 300,000);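 active means inhibition above the mean of all tested compounds plus 3 SD, set per screening campaign, cut at about 45% in these data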
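Assay system: tagged HCV core106 pair (GST and Flag); medium: KF-containing HEPES buffer, pH 7.45, DTT, CHAPS, BSA; also added: Eu donor and XL665 acceptor anti-tag antibodies; dosing: 5 µM single dose; timing: compound-protein-antibody incubation 4 h at 22.5 °C; signal: TR-FRET 671 and 617 nm emission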
GPR7 antagonist: GPR7 receptor antagonists, primary screen, cell-based, fluorescence, single concentration; Neuropeptides B/W receptor type 1 (Homo sapiens), P48145; GPR7-expressing cells, fluorescence antagonist assay; inhibition, % at 4.4 µM; actives 1.1% (n = 290,000); AID 1861, 2009; in the data active means inhibition above about 16%, passing the limit was not always enough;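 further: cells stimulated with the agonist NPW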
NS3 helicase cf: HCV NS3 helicase inhibitors, retest, confirmation, biochemical, Cy5 molecular beacon fluorescence, triplicate | shares compounds with NS3 helicase inh | NS3 helicase DNA unwinding | inhibition, % at 10.9 µM | actives 31% (n = 1,600);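 active means inhibition above the mean of all tested compounds plus 3 SD, cutoff set per campaign, cut at about 36% in these data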
FID counter trip: compounds displacing fluorescent DNA intercalator, artefact control for HCV NS3 helicase inhibitor project, biochemical, FID fluorescence, triplicate; shares compounds with NS3 helicase inh; DNA fluorescent intercalator displacement; inhibition, % at 7.9 µM; actives 4% (n = 1,600); in the data active means inhibition above about 37%;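 further: higher means more displacement of ethidium bromide from the DNA hairpin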
FID counter DR: compounds displacing fluorescent intercalator from DNA, dose response, counter-screen for HCV NS3 helicase inhibitor project, biochemical, fluorescence; IC50, µM; 120 tested, under 10 active; AID 2172, 2009; shares compounds with NS3 helicase inh; fluorescent intercalator displacement from DNA; call rule not given here
Of the large screens only hits and unclear results are named; the others gave an inactive call (follow-up assays come after a bar, where shown). Compounds with a hit are over-represented: about 2.3% of the library has one in this group of screens.

O=C(Nc1ncc(Br)s1)C(Cc1ccccc1)n1cccc1 (centres undefined)	NS3 helicase inh 44 | NS3 helicase cf inactive | FID counter trip inactive
CC1(C)CC(=O)C2=C(C1)N(c1ccc(F)cc1)C(=O)C2(NC(=O)c1ccccc1)C(F)(F)F (centres undefined)	NS3 helicase inh 49 | NS3 helicase cf inactive | FID counter trip inactive
Cc1ccc(C)c(NC(=O)c2cc(C)nc3ccccc23)c1	NS3 helicase inh 55 (no result: EBV gp42 inh) | NS3 helicase cf inactive | FID counter trip inactive
CCCNc1c(F)c(F)c2c(C)c3ccccc3nc2c1F	EBV gp42 inh 133.9, NS3 helicase inh 41.0 | NS3 helicase cf inactive | FID counter trip inactive
CCN(C(=O)COC(=O)c1cc2c(s1)CCCCC2)C1CCS(=O)(=O)C1 (centres undefined)	none (no result: EBV gp42 inh)
O=C1C(=O)N(Cc2ccco2)C(c2cccs2)/C1=C(\O)c1cccc([N+](=O)[O-])c1 (centres undefined)	NS3 helicase inh 42.8 | NS3 helicase cf inactive | FID counter trip inactive
COCCN(C(=O)Cc1coc2cc(C)c(C)cc12)c1c(N)n(Cc2ccccc2)c(=O)[nH]c1=O	none (no result: EBV gp42 inh, NS3 helicase inh, GPR7 antagonist)
CC1=NN(c2ccc(C)c(C)c2)C(=O)/C1=C\C=C\c1ccc([N+](=O)[O-])o1	NS3 helicase inh 40, HCV core dimer 63 | NS3 helicase cf inactive | FID counter trip inactive
CCOC(=O)C(C)Sc1ccc2nnc(CCNS(=O)(=O)c3ccccc3)n2n1 (centres undefined)	none
Oc1c(/C=C/C=C/C=Nc2ccccc2)sc(=S)n1Cc1ccccc1	NS3 helicase inh 44, HCV core dimer 50 | NS3 helicase cf 65 | FID counter trip inactive | FID counter DR inactive
COc1ccc(/C=C\c2onc(C)c2S(=O)(=O)N2CCC(C(=O)NCc3ccco3)CC2)cc1	NS3 helicase inh 49.9 | NS3 helicase cf inactive | FID counter trip inactive
COc1cccc(C2C(C(=O)c3cc4ccccc4o3)=C(O)C(=O)N2c2cc(C)on2)c1 (centres undefined)	NS3 helicase inh 41 (no result: EBV gp42 inh) | NS3 helicase cf 105 | FID counter trip inactive
O=C(c1ccco1)[C@@H]1[C@@H]2C(=O)N(c3ccc(F)cc3)C(=O)[C@@H]2C2c3ccccc3C=CN21 (some centres undefined)	EBV gp42 inh 54, NS3 helicase inh 43 | NS3 helicase cf inactive | FID counter trip inactive
COc1ccc(C(=O)CC(=O)C(=O)Nc2ccc(Cl)cc2)cc1	NS3 helicase inh 43 (no result: EBV gp42 inh) | NS3 helicase cf inactive | FID counter trip inactive
O=C1C(=O)N(Cc2ccco2)C(c2cccc(Cl)c2)/C1=C(\O)c1ccc2c(c1)OCCO2 (centres undefined)	NS3 helicase inh 46.7 | NS3 helicase cf 83.0 | FID counter trip inactive | FID counter DR inactive
CCc1ccccc1Oc1coc2cc(O)ccc2c1=O	none (no result: EBV gp42 inh)
N#Cc1c(N2C(=O)Nc3ccccc3N2O)sc2c1CCCCCC2	NS3 helicase inh 42 | NS3 helicase cf 54 | FID counter trip inactive
CCC(Cc1ccccc1)NC(=O)C1CC1 (centres undefined)	NS3 helicase inh 41 (no result: EBV gp42 inh, ZTA DNA inh, EBNA-1 inh, HCV core dimer) | NS3 helicase cf inactive | FID counter trip inactive
O=C(Nc1nc2c(Cl)c(Cl)ccc2s1)C1CC1	NS3 helicase inh 41 (no result: EBV gp42 inh) | NS3 helicase cf inactive | FID counter trip inactive
COC(=O)c1sc(N2C(=O)C(O)=C(C(=O)c3ccc(C)o3)C2c2cc(OC)ccc2OC)nc1C (centres undefined)	NS3 helicase inh 54 (no result: EBV gp42 inh) | NS3 helicase cf 93 | FID counter trip inactive | FID counter DR inactive
CCOc1cc2c3c(c1)C(C)=CC(C)(C)N3C(=O)C2=O	none
O=C(CSc1nnc(Nc2ccccc2F)s1)c1cc2ccccc2o1	none
COc1cc(CCC(=O)N2CCN(c3cccc(C)c3C)CC2)cc(OC)c1OC	none (no result: EBV gp42 inh)
Cc1cc(C(=O)N/N=C/c2c(C)nn(-c3ccccc3)c2C)c(C)o1	none
CCCC(=O)Nc1ccc(-c2csc(N/N=C\c3ccncc3)n2)cc1	NS3 helicase inh 38 | NS3 helicase cf inactive | FID counter trip inactive
NC(=O)c1c(NC(=O)c2ccc(F)cc2Cl)sc2c1CCC2	none (no result: EBV gp42 inh)
Cc1ncc([N+](=O)[O-])n1CC(=O)N/N=C/c1ccc(F)cc1	none
Cc1cnc(SCc2cnc(C)nc2N)nc1	none
COc1cccc(Cn2cc(C)cc(NC(=O)NCc3ccccc3)c2=O)c1	NS3 helicase inh 40 (no result: EBV gp42 inh) | NS3 helicase cf inactive | FID counter trip inactive
CC(C)(C)C1CCc2[nH]nc(C(=O)O)c2C1 (centres undefined)	NS3 helicase inh 37 | NS3 helicase cf inactive | FID counter trip inactive
COc1ccccc1NC(=O)COC(=O)CCc1ccc(S(=O)(=O)N2CCOCC2)cc1	none (no result: EBV gp42 inh, EBNA-1 inh, NS3 helicase inh, HCV core dimer, GPR7 antagonist)
CNC(=S)NNC(=O)c1sccc1OCc1ccc(C)cc1	none
CCC(C)NC(=O)c1ccc2nc(Cc3ccc(OC)cc3)oc2c1 (centres undefined)	none (no result: EBV gp42 inh)
Cc1ccc(C(=O)C2=C(O)C(=O)N(Cc3ccccc3)C2c2cccnc2)o1 (centres undefined)	none
O=C(CN1CCCC1)Nc1c(C(=O)C2CC2)oc2ccccc12	none
CCS(=O)(=O)C1=NN2C(=N)/C(=C\c3ccc(OCCOc4cccc(OC)c4)c(OC)c3)C(=O)N=C2S1	NS3 helicase inh 46.4 (no result: EBV gp42 inh) | NS3 helicase cf 63.0 | FID counter trip inactive
CCCCN(C(=O)CCCc1nc2ccccc2c(=O)[nH]1)c1c(N)n(CCCC)c(=O)[nH]c1=O	none (no result: EBV gp42 inh)
CC(C)(C)n1nnnc1C(c1ccc(Cl)cc1)N1CCCc2ccccc21 (centres undefined)	none
O=[N+]([O-])c1ccc(/C=C2\CCC(C3=CCCC3)=C2N2CCOCC2)cc1	none
Cc1c(N=C2N=C(NC(=O)NC(C)(C)C)c3ccccc32)c(=O)n(-c2ccccc2)n1C	NS3 helicase inh 57.7 | NS3 helicase cf inactive | FID counter trip inactive
CCN1C/C(=C/c2ccc(N3CCOCC3)cc2)C(=O)/C(=C/c2ccc(N3CCOCC3)cc2)C1	NS3 helicase inh 51 | NS3 helicase cf inactive | FID counter trip inactive
CC(=O)N1C=Cc2c(c(C)c3c([nH]c4ccccc43)c2C)C1	NS3 helicase inh 39.3 (no result: ZTA DNA inh, EBNA-1 inh, HCV core dimer) | NS3 helicase cf inactive | FID counter trip inactive
CCc1cc2cc3c(cc2nc1SCC(=O)Nc1nccs1)OCO3	none
COc1cc(/C=C2/C(=O)NN(c3ccc(F)cc3)C2=O)cc(Cl)c1O	NS3 helicase inh 36 (no result: EBV gp42 inh) | NS3 helicase cf inactive | FID counter trip inactive
Cc1c(NC(=O)COC(=O)C2(c3ccc(F)cc3)CCCC2)c(=O)n(-c2ccccc2)n1C	none
